# Source: ChEMBL document CHEMBL1221342, “Synthesis and in vitro antitumor activity of new 4,5-dihydropyrazole derivatives” (Bioorg Med Chem, 2010)
# Legend:
# Type in all cases: functional
# [1] = tested on: SK-MEL-5; test: Growth inhibition of human SK-MEL-5 cells after 48 hrs by SRB assay; conditions: SK-MEL-5, 48 h
# Outline: (§1)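 NCI 60-cell-line screen. Cells grown in RPMI1640 with 5% fetal calf serum and 2 mM L-glutamine, with inoculum density set by cell line. Preincubated 24 h, then given compound in DMSO at 10^-4 to 10^-8 M (five 10-fold steps) for 48 h continuous exposure. Growth measured by SRB protein assay. GI50, TGI and LC50 reported as –log molar.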
# [2] = tested on: MCF7; test: Growth inhibition of human MCF7 cells after 48 hrs by SRB assay; conditions: MCF7, 48 h; outline: as §1
# [3] = tested on: SK-OV-3; test: Growth inhibition of human SKOV3 cells after 48 hrs by SRB assay; conditions: SK-OV-3, 48 h; outline: as §1
# [4] = tested on: SR; test: Growth inhibition of human SR cells after 48 hrs by SRB assay; outline: as §1
# [5] = tested on: CAKI-1; test: Growth inhibition of human Caki1 cells after 48 hrs by SRB assay; conditions: CAKI-1, 48 h; outline: as §1
# [6] = tested on: OVCAR-4; test: Growth inhibition of human OVCAR4 cells after 48 hrs by SRB assay; conditions: OVCAR-4, 48 h; outline: as §1
# [7] = tested on: OVCAR-8; test: Growth inhibition of human OVCAR8 cells after 48 hrs by SRB assay; conditions: OVCAR-8, 48 h; outline: as §1
# [8] = tested on: Malme-3M; test: Growth inhibition of human MALME-3M cells after 48 hrs by SRB assay; outline: as §1
# [9] = tested on: OVCAR-3; test: Growth inhibition of human OVCAR-3 cells after 48 hrs by SRB assay; conditions: OVCAR-3, 48 h; outline: as §1
# [10] = tested on: PC-3; test: Growth inhibition of human PC3 cells after 48 hrs by SRB assay; conditions: PC-3, 48 h; outline: as §1
# [11] = tested on: SF-539; test: Growth inhibition of human SF539 cells after 48 hrs by SRB assay; conditions: SF-539, 48 h; outline: as §1
# [12] = tested on: NCI/ADR-RES; test: Growth inhibition of human NCI/ADR-RES cells after 48 hrs by SRB assay; outline: as §1
# [13] = tested on: 786-0; test: Growth inhibition of human 786-0 cells after 48 hrs by SRB assay; conditions: 786-0, 48 h; outline: as §1
# [14] = Growth inhibition of human Hs 578T cells after 48 hrs by SRB assay; outline: as §1
# [15] = tested on: NCI-H322M; test: Growth inhibition of human NCI-H322M cells after 48 hrs by SRB assay; outline: as §1
# [16] = tested on: HOP-62; test: Growth inhibition of human HOP62 cells after 48 hrs by SRB assay; conditions: HOP-62, 48 h; outline: as §1
# [17] = tested on: U-251; test: Growth inhibition of human U251 cells after 48 hrs by SRB assay; conditions: U-251, 48 h; outline: as §1
# [18] = tested on: NCI-H460; test: Growth inhibition of human NCI-H460 cells after 48 hrs by SRB assay; conditions: NCI-H460, 48 h; outline: as §1
# [19] = tested on: IGROV-1; test: Growth inhibition of human IGROV1 cells after 48 hrs by SRB assay; conditions: IGROV-1, 48 h; outline: as §1
# [20] = tested on: SNB-75; test: Growth inhibition of human SNB75 cells after 48 hrs by SRB assay; conditions: SNB-75, 48 h; outline: as §1
# [21] = tested on: UACC-62; test: Growth inhibition of human UACC62 cells after 48 hrs by SRB assay; conditions: UACC-62, 48 h; outline: as §1
# [22] = tested on: BT-549; test: Growth inhibition of human BT549 cells after 48 hrs by SRB assay; conditions: BT-549, 48 h; outline: as §1
# [23] = tested on: CCRF-CEM; test: Growth inhibition of human CCRF-CEM cells after 48 hrs by SRB assay; outline: as §1
# [24] = tested on: RXF 393; test: Growth inhibition of human RXF393 cells after 48 hrs by SRB assay; conditions: RXF 393, 48 h; outline: as §1
# [25] = tested on: TK-10; test: Growth inhibition of human TK10 cells after 48 hrs by SRB assay; conditions: TK-10, 48 h; outline: as §1
# [26] = tested on: SK-MEL-2; test: Growth inhibition of human SK-MEL-2 cells after 48 hrs by SRB assay; conditions: SK-MEL-2, 48 h; outline: as §1
# [27] = tested on: HCT-15; test: Growth inhibition of human HCT15 cells after 48 hrs by SRB assay; conditions: HCT-15, 48 h; outline: as §1
# [28] = tested on: HL-60(TB); test: Growth inhibition of human HL-60(TB) cells after 48 hrs by SRB assay; conditions: HL-60, 48 h
# Outline: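 NCI 60-cell-line screen: cells grown in RPMI1640 with 5% fetal calf serum and 2 mM L-glutamine, preincubated 24 h, then exposed to compound in DMSO at five concentrations (10^-4 to 10^-8 M) for 48 h continuous exposure. Growth estimated by sulforhodamine B protein assay; reported as pGI50 (-log molar concentration inhibiting net cell growth by 50%).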
# [29] = tested on: UO-31; test: Growth inhibition of human UO31 cells after 48 hrs by SRB assay; conditions: UO-31, 48 h; outline: as §1
# [30] = tested on: SK-MEL-28; test: Growth inhibition of human SK-MEL-28 cells after 48 hrs by SRB assay; conditions: SK-MEL-28, 48 h; outline: as §1
# [31] = tested on: HCC 2998; test: Growth inhibition of human HCC2998 cells after 48 hrs by SRB assay; conditions: HCC 2998, 48 h; outline: as §1
# [32] = tested on: EKVX; test: Growth inhibition of human EKVX cells after 48 hrs by SRB assay; outline: as §1
# [33] = tested on: DU-145; test: Growth inhibition of human DU145 cells after 48 hrs by SRB assay; conditions: DU-145, 48 h; outline: as §1
# [34] = tested on: M14; test: Growth inhibition of human M14 cells after 48 hrs by SRB assay; conditions: M14, 48 h; outline: as §1
# [35] = tested on: SF-295; test: Growth inhibition of human SF295 cells after 48 hrs by SRB assay; conditions: SF-295, 48 h; outline: as §1
# [36] = Growth inhibition of human […] cells after 48 hrs by SRB assay; outline: as §1
smiles,measurement,setting,value
COc1ccc(/C=C\c2cc(OC)c(OC)c(OC)c2)cc1O [COMBRETASTATIN A4],GI50,[1],10 nM
same,TGI,[1]; read-out: pTGI (converted),10 nM
same,GI50,[2],39.8 nM
same,TGI,[2]; read-out: pTGI (converted),79.4 µM
same,GI50,[3],31.6 µM
same,TGI,[3]; read-out: pTGI (converted),> 100 µM
same,GI50,[4],126 nM
same,TGI,[4]; read-out: pTGI (converted),79.4 µM
same,GI50,[5],39.8 nM
same,TGI,[5]; read-out: pTGI (converted),15.8 µM
same,GI50,[6],251 nM
same,TGI,[6]; read-out: pTGI (converted),79.4 µM
same,GI50,[7],39.8 nM
same,TGI,[7]; read-out: pTGI (converted),39.8 µM
same,GI50,[8],501 nM
same,TGI,[8]; read-out: pTGI (converted),79.4 µM
same,GI50,[9],39.8 nM
same,TGI,[9]; read-out: pTGI (converted),158 nM
same,GI50,[10],39.8 nM
same,TGI,[10]; read-out: pTGI (converted),> 100 µM
same,GI50,[11],39.8 nM
same,TGI,[11]; read-out: pTGI (converted),200 nM
same,GI50,[12],63.1 nM
same,TGI,[12]; read-out: pTGI (converted),398 nM
same,GI50,[13],19.9 nM
same,TGI,[13]; read-out: pTGI (converted),25.1 µM
same,GI50,[14],158 nM
same,TGI,[14]; read-out: pTGI (converted),7.94 µM
same,GI50,[15],79.4 nM
same,TGI,[15]; read-out: pTGI (converted),79.4 µM
same,GI50,[16],200 nM
same,TGI,[16]; read-out: pTGI (converted),2510 nM
same,GI50,[17],50.1 nM
same,TGI,[17]; read-out: pTGI (converted),12.6 µM
same,GI50,[18],31.6 nM
same,TGI,[18]; read-out: pTGI (converted),63.1 µM
same,GI50,[19],63.1 nM
same,TGI,[19]; read-out: pTGI (converted),63.1 µM
same,GI50,[20],794 nM
same,TGI,[20]; read-out: pTGI (converted),25.1 µM
same,GI50,[21],10 nM
same,TGI,[21]; read-out: pTGI (converted),63.1 µM
same,GI50,[22],10 nM
same,TGI,[22]; read-out: pTGI (converted),2000 nM
same,GI50,[23],100 nM
same,TGI,[23]; read-out: pTGI (converted),5.01 µM
same,GI50,[24],1000 nM
same,TGI,[24]; read-out: pTGI (converted),79.4 µM
same,GI50,[25],631 nM
same,TGI,[25]; read-out: pTGI (converted),3.98 µM
same,GI50,[26],7.94 µM
same,TGI,[26]; read-out: pTGI (converted),79.4 µM
same,GI50,[27],31.6 nM
same,TGI,[27]; read-out: pTGI (converted),10 µM
same,GI50,[28],31.6 nM
same,TGI,[28]; read-out: pTGI (converted),63.1 nM
same,GI50,[29],200 nM
same,TGI,[29]; read-out: pTGI (converted),50.1 µM
same,GI50,[30],3.16 µM
same,TGI,[30]; read-out: pTGI (converted),50.1 µM
same,GI50,[31],50.1 nM
same,TGI,[31]; read-out: pTGI (converted),1260 nM
same,GI50,[32],398 nM
same,TGI,[32]; read-out: pTGI (converted),79.4 µM
same,GI50,[33],10 nM
same,TGI,[33]; read-out: pTGI (converted),> 100 µM
same,GI50,[34],158 nM
same,TGI,[34]; read-out: pTGI (converted),251 nM
same,GI50,[35],63.1 nM
same,TGI,[35]; read-out: pTGI (converted),1260 nM
same,GI50,[36],158 nM
same,TGI,[36]; read-out: pTGI (converted),6.31 µM
